The source made the active and inactive calls. No cut-off for these calls is given here.
Assays:
[1] = Antioxidant activity assessed as EDTA equivalent of chelating effect after 10 mins by spectrophotometric analysis; assay type: functional
Summary of the method: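 Ferrous-ion chelation: compounds or EDTA standard added to 2 mmol/L FeCl2 solution, then 5 mmol/L ferrozine added to start reaction. Mixture shaken vigorously and left 10 min at room temperature. Absorbance read at 562 nm. Activity expressed as mg EDTA equivalent/g.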

[2] = molecular target: Albumin (Bos taurus, UniProt P02769); test: Binding affinity to bovine serum albumin at 25 uM by fluorescence spectra analysis; assay type: ADME; settings: cattle, isolated protein
[3] = test system: DNA; test: Displacement of ethidium bromide from calf thymus DNA by spectrometric analysis; assay type: nucleic-acid assay; settings: Bos taurus
Summary of the method: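 Competitive EtBr displacement from CT-DNA monitored by emission spectroscopy. Kq taken as slope of I0/I versus [Q]. Kapp obtained from KEB[EB] = Kapp[compound], using compound concentration giving 50% loss of EB fluorescence, KEB = 1.0 × 10^7 M−1, [EB] = 5 μM.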

[4] = test system: DNA; test: Binding affinity to calf thymus DNA by absorption titration; settings: Bos taurus
[5] = test system: Radical scavenging activity; test: Antioxidant activity assessed as DPPH radical scavenging activity; assay type: functional
[6] = test system: HCT-116; test: Cytotoxicity against human HCT116 cells; assay type: functional, cell-based
[7] = test system: HeLa; test: Cytotoxicity against human HeLa cells; assay type: functional, cell-based
[8] = test system: AGS; test: Cytotoxicity against human AGS cells; assay type: functional, cell-based
[9] = Antioxidant activity assessed as hydroxyl radical scavenging activity after 15 mins by spectrophotometric analysis; assay type: functional
[10] = Antioxidant activity assessed as trolox equivalents of ABTS radical scavenging activity after 30 mins by TEAC assay; assay type: functional
Summary of the method: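 ABTS (7 mM in water) was oxidized with 2.45 mM potassium persulfate (final) for 12–16 h in the dark at room temperature. The radical was diluted in ethanol to A734 0.700 ± 0.02 at 30 °C, then added to sample or Trolox standards (final 0–15 μM). A734 was read at 30 °C, 30 min after mixing. Results are given as μmol Trolox equivalent/g.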

[11] = Antioxidant activity assessed as superoxide radical scavenging activity by NBT reduction assay; assay type: functional

Sequence of Albumin (P02769 whole entry): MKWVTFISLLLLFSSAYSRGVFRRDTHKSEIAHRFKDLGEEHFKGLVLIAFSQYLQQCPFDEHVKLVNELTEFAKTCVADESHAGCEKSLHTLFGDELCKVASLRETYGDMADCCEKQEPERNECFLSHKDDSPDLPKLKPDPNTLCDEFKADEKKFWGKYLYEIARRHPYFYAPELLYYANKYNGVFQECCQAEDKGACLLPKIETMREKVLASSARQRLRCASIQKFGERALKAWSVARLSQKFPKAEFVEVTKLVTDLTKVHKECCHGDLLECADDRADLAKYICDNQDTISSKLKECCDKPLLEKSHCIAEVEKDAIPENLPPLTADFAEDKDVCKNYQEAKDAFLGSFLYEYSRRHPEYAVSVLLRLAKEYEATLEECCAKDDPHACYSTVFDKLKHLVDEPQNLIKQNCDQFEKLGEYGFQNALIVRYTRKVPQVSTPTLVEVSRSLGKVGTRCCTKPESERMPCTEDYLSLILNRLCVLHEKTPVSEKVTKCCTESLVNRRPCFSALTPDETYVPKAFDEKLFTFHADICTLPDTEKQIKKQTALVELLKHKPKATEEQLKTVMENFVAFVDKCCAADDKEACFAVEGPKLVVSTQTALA

| Compound | Activity [2] | Kapp [3] [×10⁵ /M] | Kq [3] [×10⁴ /M] | Kb [4] [×10⁴ /M] | IC50 [5] [µM] | IC50 [9] [µM] | IC50 [11] [µM] | Activity [1] [mg/g] | Activity [6] | Activity [7] | Activity [8] | Activity [10] [µmol/g] |
| --- | --- | --- | --- | --- | --- | --- | --- | --- | --- | --- | --- | --- |
| CC(C)(C)c1cc(CCC(=O)O)cc(C(C)(C)C)c1F | Active | 1.6 | 1.71 | 3.13 | 8.4 | 25.8 | 8.4 | 4.5 | inactive | inactive | inactive | 6740 |
| C=CCC(CC=C)(CC=C)c1ccc(CCCCCCCCC)cc1O | Active | 0.34 | 0.68 | 2.23 | 14.9 | 31.1 | 32.8 | 8.4 | inactive | inactive | inactive | 4020 |
| CC(C)C[C@H](NC(=O)[C@@H](O)C[C@H](N)CN)C(N)=O | Active | 0.13 | 0.26 | 2.36 | 34.7 | 35.5 | 34.6 | 11.9 | inactive | inactive | inactive | 4090 |

These reach a lower IC50 [5]. Values come first.

| Activity [2] | Kapp [3] [×10⁵ /M] | Kq [3] [×10⁴ /M] | Kb [4] [×10⁴ /M] | IC50 [5] [µM] | IC50 [9] [µM] | IC50 [11] [µM] | Compound | Activity [1] [mg/g] | Activity [6] | Activity [7] | Activity [8] | Activity [10] [µmol/g] |
| --- | --- | --- | --- | --- | --- | --- | --- | --- | --- | --- | --- | --- |
| – | – | – | – | 4.7 | 19.4 | 4.7 | C[C@@H]1O[C@@H](OC[C@H]2O[C@@H](Oc3c(-c4ccc(O)c(O)c4)oc4cc(O)cc(O)c4c3=O)[C@H](O)[C@@H](O)[C@@H]2O)[C@H](O)[C@H](O)[C@H]1O [RUTIN] | 18.5 | – | – | – | 10100 |
| – | – | – | – | 4.5 | 11.5 | 8.6 | Cc1cc(C(C)(C)C)c(O)c(C(C)(C)C)c1 [BUTYLATED HYDROXYTOLUENE] | 15.4 | – | – | – | 6050 |
